{
  "source": "ChEMBL document CHEMBL3632536",
  "about": "“Novel Fluorinated 8-Hydroxyquinoline Based Metal Ionophores for Exploring the Metal Hypothesis of Alzheimer's Disease” (ACS Med Chem Lett, 2015)",
  "key": {"[1]": {"assay": "Reversal of Zn-induced human soluble amyloid beta (1 to 42) aggregation after 30 mins by bis-ANS-based fluorometric analysis", "outline": "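Soluble Aβ oligomer aggregation monitored fluorometrically with bis-ANS.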"}, "[2]": {"system": "SH-SY5Y", "assay": "Ionophoric activity in human SH-SY5Y cells assessed as increase in cellular Fe uptake at 20 uM after 6 hrs by ICP-MS analysis relative to vehicle-treated control", "format": "functional, cell-based", "outline": "(§1)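 SH-SY5Y neuronal cells exposed to each compound at 20 μM for 6 h. Cellular Zn, Cu and Fe content then determined by ICP-MS and compared with untreated control level.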"}, "[3]": {"system": "SH-SY5Y", "assay": "Ionophoric activity in human SH-SY5Y cells assessed as increase in cellular Zn uptake at 20 uM after 6 hrs by ICP-MS analysis relative to vehicle-treated control", "format": "functional", "outline": "as §1"}, "[4]": {"system": "SH-SY5Y", "assay": "Ionophoric activity in human SH-SY5Y cells assessed as increase in cellular Cu uptake at 20 uM after 6 hrs by ICP-MS analysis relative to vehicle-treated control", "format": "functional", "outline": "as §1"}},
  "note": "pEC50: −log10 of the molar value. The source made the active and inactive calls. The calls are words filed in the database; no cut-off is given here.",
  "data": [
    {"smiles": "Oc1ccccc1/N=C/c1ccc(F)cc1", "values": [
      {"measurement": "pEC50", "setting": "[1]", "result": 4.81},
      {"measurement": "Activity", "setting": "[2]", "result": "inactive"},
      {"measurement": "Activity", "setting": "[3]", "result": "inactive"}
    ]},
    {"smiles": "Oc1cccc2nccnc12", "values": [
      {"measurement": "Activity", "setting": "[2]", "result": "inactive"},
      {"measurement": "Activity", "setting": "[3]", "result": "inactive"}
    ]},
    {"smiles": "Oc1ccc(F)c2cccnc12", "values": [
      {"measurement": "Activity", "setting": "[4]", "result": "Active"},
      {"measurement": "Activity", "setting": "[2]", "result": "inactive"},
      {"measurement": "Activity", "setting": "[3]", "result": "inactive"}
    ]},
    {"smiles": "COc1cccc2ccc(Cl)nc12", "values": [
      {"measurement": "Activity", "setting": "[2]", "result": "inactive"},
      {"measurement": "Activity", "setting": "[3]", "result": "inactive"}
    ]},
    {"smiles": "Oc1c(F)cc(I)c2cccnc12", "values": [
      {"measurement": "pEC50", "setting": "[1]", "result": 5.64}
    ]},
    {"smiles": "Oc1c(F)ccc2cccnc12", "values": [
      {"measurement": "Activity", "setting": "[4]", "result": "Active"},
      {"measurement": "Activity", "setting": "[2]", "result": "inactive"},
      {"measurement": "Activity", "setting": "[3]", "result": "inactive"}
    ]},
    {"smiles": "Oc1c(F)cc(Br)c2cccnc12", "values": [
      {"measurement": "pEC50", "setting": "[1]", "result": 5.46}
    ]},
    {"smiles": "CN(Cc1cn(CCF)nn1)Cc1ccc2c(Cl)cc(Cl)c(O)c2n1", "values": [
      {"measurement": "pEC50", "setting": "[1]", "result": 5.64},
      {"measurement": "Activity", "setting": "[2]", "result": "inactive"},
      {"measurement": "fold change (FC)", "setting": "[3]", "result": ">2"}
    ]},
    {"smiles": "Oc1c(I)cc(Cl)c2cccnc12", "note": "[CLIOQUINOL]", "values": [
      {"measurement": "pEC50", "setting": "[1]", "result": 5.74},
      {"measurement": "Activity", "setting": "[4]", "result": "Active"},
      {"measurement": "Activity", "setting": "[3]", "result": "Active"}
    ]},
    {"smiles": "Oc1c(Cl)cc(Cl)c2ccc(COCCCCF)nc12", "values": [
      {"measurement": "pEC50", "setting": "[1]", "result": 5.70},
      {"measurement": "Activity", "setting": "[4]", "result": "Active"},
      {"measurement": "Activity", "setting": "[2]", "result": "inactive"}
    ]},
    {"smiles": "Oc1c(Cl)cc(Cl)c2ccc(COCCF)nc12", "values": [
      {"measurement": "pEC50", "setting": "[1]", "result": 5.62},
      {"measurement": "Activity", "setting": "[2]", "result": "inactive"}
    ]},
    {"smiles": "CN(Cc1cn(CCCCF)nn1)Cc1ccc2c(Cl)cc(Cl)c(O)c2n1", "values": [
      {"measurement": "pEC50", "setting": "[1]", "result": 5.55},
      {"measurement": "Activity", "setting": "[2]", "result": "inactive"},
      {"measurement": "fold change (FC)", "setting": "[3]", "result": ">2"}
    ]},
    {"smiles": "Oc1cccc2cc(F)cnc12", "values": [
      {"measurement": "Activity", "setting": "[4]", "result": "Active"},
      {"measurement": "Activity", "setting": "[2]", "result": "inactive"},
      {"measurement": "Activity", "setting": "[3]", "result": "inactive"}
    ]},
    {"smiles": "Oc1c(F)cc(Cl)c2cccnc12", "values": [
      {"measurement": "pEC50", "setting": "[1]", "result": 5.31}
    ]},
    {"smiles": "Oc1cccc2cccnc12", "values": [
      {"measurement": "Activity", "setting": "[4]", "result": "Active"},
      {"measurement": "Activity", "setting": "[2]", "result": "inactive"},
      {"measurement": "Activity", "setting": "[3]", "result": "inactive"}
    ]},
    {"smiles": "Oc1c(Cl)cc(F)c2cccnc12", "values": [
      {"measurement": "pEC50", "setting": "[1]", "result": 5.28},
      {"measurement": "fold change (FC)", "setting": "[4]", "result": 6},
      {"measurement": "fold change (FC)", "setting": "[3]", "result": ">2"}
    ]},
    {"smiles": "Oc1cccc2cc[nH]c12", "values": [
      {"measurement": "Activity", "setting": "[2]", "result": "inactive"},
      {"measurement": "Activity", "setting": "[3]", "result": "inactive"}
    ]},
    {"smiles": "Oc1c(Br)cc(F)c2cccnc12", "values": [
      {"measurement": "pEC50", "setting": "[1]", "result": 5.43},
      {"measurement": "fold change (FC)", "setting": "[4]", "result": 6},
      {"measurement": "fold change (FC)", "setting": "[3]", "result": ">2"}
    ]},
    {"smiles": "Oc1c(I)cc(F)c2cccnc12", "values": [
      {"measurement": "pEC50", "setting": "[1]", "result": 5.60},
      {"measurement": "fold change (FC)", "setting": "[4]", "result": 6},
      {"measurement": "fold change (FC)", "setting": "[3]", "result": ">2"}
    ]},
    {"smiles": "CN(C)Cc1ccc2c(Cl)cc(Cl)c(O)c2n1", "values": [
      {"measurement": "pEC50", "setting": "[1]", "result": 5.70},
      {"measurement": "Activity", "setting": "[4]", "result": "Active"},
      {"measurement": "Activity", "setting": "[3]", "result": "Active"}
    ]},
    {"smiles": "Oc1cccc2ccc(F)nc12", "values": [
      {"measurement": "pEC50", "setting": "[1]", "result": "< 3.92"},
      {"measurement": "Activity", "setting": "[4]", "result": "inactive"},
      {"measurement": "Activity", "setting": "[2]", "result": "inactive"},
      {"measurement": "Activity", "setting": "[3]", "result": "inactive"}
    ]},
    {"smiles": "Oc1cc(F)cc2cccnc12", "values": [
      {"measurement": "Activity", "setting": "[4]", "result": "Active"},
      {"measurement": "Activity", "setting": "[2]", "result": "inactive"},
      {"measurement": "Activity", "setting": "[3]", "result": "inactive"}
    ]},
    {"smiles": "CN(Cc1cn(CCCF)nn1)Cc1ccc2c(Cl)cc(Cl)c(O)c2n1", "values": [
      {"measurement": "pEC50", "setting": "[1]", "result": 5.35},
      {"measurement": "Activity", "setting": "[2]", "result": "inactive"},
      {"measurement": "fold change (FC)", "setting": "[3]", "result": ">2"}
    ]}
  ]
}
